Legend:
[1] = target: GABA-A receptor; anion channel; test: Displacement of [3H]muscimol from orthosteric binding site of GABA(A) receptor in Sprague-Dawley rat cortical synaptic membranes by liquid scintillation counting
[2] = target: T1, GABA-A receptor; alpha-1/beta-2/gamma-2 (Homo sapiens, UniProt P14867+P18507+P47870); type: cell-based
T1 sequence (P14867 whole entry): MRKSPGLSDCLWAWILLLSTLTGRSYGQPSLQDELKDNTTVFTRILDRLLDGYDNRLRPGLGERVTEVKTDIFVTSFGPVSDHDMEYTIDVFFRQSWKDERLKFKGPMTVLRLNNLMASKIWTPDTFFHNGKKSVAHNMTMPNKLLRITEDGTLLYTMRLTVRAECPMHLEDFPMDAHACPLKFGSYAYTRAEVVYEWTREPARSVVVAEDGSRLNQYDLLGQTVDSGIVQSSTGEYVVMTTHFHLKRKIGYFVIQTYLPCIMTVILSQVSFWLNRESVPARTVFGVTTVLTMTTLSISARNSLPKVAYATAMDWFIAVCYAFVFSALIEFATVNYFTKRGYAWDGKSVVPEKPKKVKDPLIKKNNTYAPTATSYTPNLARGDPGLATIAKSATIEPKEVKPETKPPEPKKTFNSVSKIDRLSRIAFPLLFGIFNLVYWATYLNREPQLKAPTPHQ
T1 sequence (P47870 whole entry): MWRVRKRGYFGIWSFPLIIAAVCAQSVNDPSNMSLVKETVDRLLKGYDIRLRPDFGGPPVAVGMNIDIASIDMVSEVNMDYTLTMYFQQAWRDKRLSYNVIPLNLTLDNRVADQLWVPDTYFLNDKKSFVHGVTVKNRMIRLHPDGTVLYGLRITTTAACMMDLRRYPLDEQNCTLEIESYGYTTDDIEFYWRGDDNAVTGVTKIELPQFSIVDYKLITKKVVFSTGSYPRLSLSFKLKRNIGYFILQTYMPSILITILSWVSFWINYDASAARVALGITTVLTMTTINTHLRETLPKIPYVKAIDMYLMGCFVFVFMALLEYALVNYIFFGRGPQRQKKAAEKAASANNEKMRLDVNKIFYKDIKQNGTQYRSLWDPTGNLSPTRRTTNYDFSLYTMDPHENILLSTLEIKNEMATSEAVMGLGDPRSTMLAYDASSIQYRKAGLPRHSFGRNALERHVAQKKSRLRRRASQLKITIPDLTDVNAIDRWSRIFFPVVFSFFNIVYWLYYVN
T1 sequence (P18507 whole entry): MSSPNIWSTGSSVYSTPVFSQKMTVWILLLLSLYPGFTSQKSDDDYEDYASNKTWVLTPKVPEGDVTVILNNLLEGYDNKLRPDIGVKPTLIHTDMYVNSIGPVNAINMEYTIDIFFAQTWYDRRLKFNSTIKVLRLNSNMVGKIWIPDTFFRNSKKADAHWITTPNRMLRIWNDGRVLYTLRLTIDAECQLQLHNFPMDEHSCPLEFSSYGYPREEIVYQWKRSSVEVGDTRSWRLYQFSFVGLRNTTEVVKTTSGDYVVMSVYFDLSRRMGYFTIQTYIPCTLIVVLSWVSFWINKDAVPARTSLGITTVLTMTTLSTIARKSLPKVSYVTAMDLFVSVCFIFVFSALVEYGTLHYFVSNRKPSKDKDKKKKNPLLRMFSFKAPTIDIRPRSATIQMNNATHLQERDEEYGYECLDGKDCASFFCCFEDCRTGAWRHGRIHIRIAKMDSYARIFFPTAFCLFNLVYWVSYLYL

[3] = target: GHB high-affinity binding site (rat)
[4] = Agonist activity at GABA(B) receptor (unknown origin); set-up: species or system Homo sapiens
[5] = Drug uptake in C57BL/6JRj mouse brain at 10 mg/kg, ip after 30 mins by LC-MS analysis; type: ADME, organism-based; settings: read-out: Drug uptake
In short: (§1)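 Mice dosed i.p. at 10 mg/kg. Compound concentrations measured in brain (ng/g) and plasma (ng/mL). Brain-to-plasma distribution ratio taken from these two concentrations.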

[6] = Plasma concentration in C57BL/6JRj mouse at 10 mg/kg, ip after 30 mins by LC-MS analysis; type: ADME, organism-based; in short: as §1
[7] = Ratio of drug uptake in C57BL/6JRj mouse brain to plasma at 10 mg/kg, ip after 30 mins by LC-MS analysis; type: ADME, organism-based; settings: read-out: BPR; in short: as §1
[8] = Metabolic stability in mouse liver microsomes assessed as compound remaining at 20 uM preincubated for 5 mins followed by NADPH addition and measured at 0 min by UHPLC-MS/MS analysis; type: ADME, Microsome; settings: read-out: Stability
In short: (§2)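 Parent loss and parent-drug formation quantified by UHPLC-MS/MS. Percent remaining = internal-standard-corrected peak area at each time ÷ peak area at 0 min × 100. The 0-min peak area was compared with freshly prepared compound in neat buffer and MeCN. A dash at 0 min means the compound degraded during sample preparation and pre-incubation. Mean of three biological replicates.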

[9] = Metabolic stability in mouse liver microsomes assessed as compound remaining at 20 uM preincubated for 5 mins followed by NADPH addition and measured at 30 mins by UHPLC-MS/MS analysis; type: ADME, Microsome; settings: read-out: Stability; in short: as §2
[10] = Metabolic stability in mouse liver microsomes assessed as compound remaining at 20 uM preincubated for 5 mins followed by NADPH addition and measured at 60 mins by UHPLC-MS/MS analysis; type: ADME, Microsome; settings: read-out: Stability; in short: as §2
[11] = Metabolic stability in mouse plasma assessed as compound remaining at 10 uM preincubated for 5 mins followed by NADPH addition and measured at 0 min by UHPLC-MS/MS analysis; type: ADME, cell-free; settings: read-out: Stability; in short: as §2
[12] = Metabolic stability in mouse plasma assessed as compound remaining at 10 uM preincubated for 5 mins followed by NADPH addition and measured at 60 mins by UHPLC-MS/MS analysis; type: ADME, cell-free; settings: read-out: Stability; in short: as §2
[13] = Metabolic stability in mouse plasma assessed as compound remaining at 10 uM preincubated for 5 mins followed by NADPH addition and measured at 120 mins by UHPLC-MS/MS analysis; type: ADME, cell-free; settings: read-out: Stability; in short: as §2
[14] = Chemical stability of the compound; type: physicochemical
[15] = Dissociation constant, pKa of the compound; type: physicochemical

Compound: N=c1ccc(-c2ccc([N+](=O)[O-])cc2)nn1CCCC(=O)O
- Ki [1]: 0.75 µM
- IC50 [2]: 30 µM
- Ki [3]: 14 µM

Compound: O=C(O)CCCO [OXYBATE]
- EC50 [4]: 5000 µM

Compound: N=c1ccc(-c2cccc(N)c2)nn1CCCC(=O)O
- Ki [1]: 1.1 µM
- IC50 [2]: 30 µM
- Ki [3]: 30 µM

Compound: COc1cccc(-c2ccc3nc(CC(=O)O)cn3n2)c1
- Ki [1]: > 100 µM
- Ki [3]: 0.44 µM

Compound: COc1cccc(C2=NN3CC(CC(=O)O)N=C3C=C2)c1 (stereo unspecified)
- Ki [1]: > 100 µM
- Ki [3]: > 100 µM

Compound: O=C(O)Cc1cn2nc(-c3ccc(Cl)cc3)ccc2n1
- Ki [1]: > 100 µM
- concentration at 0.5 h [5]: 59 ng/g
- concentration at 0.5 h [6]: 7600 ng/mL
- Kp at 0.5 h [7]: 0.008
- remaining at 0 h, 20 µM [8]: 100%
- remaining at 0.5 h, 20 µM [9]: 105%
- remaining at 1 h, 20 µM [10]: 100%
- remaining at 0 h, 10 µM [11]: 100%
- remaining at 1 h, 10 µM [12]: 97%
- remaining at 2 h, 10 µM [13]: 99%
- Stability [14]: Stable
- pKa [15]: 4.5
- Ki [3]: 0.22 µM

Compound: COc1ccc(C2=NN3CC(CC(=O)O)N=C3C=C2)cc1 (stereo unspecified)
- Ki [1]: > 100 µM
- Ki [3]: 45 µM

Compound: O=C(O)Cc1cn2ccccc2n1
- Ki [1]: > 100 µM
- Ki [3]: 72 µM

Compound: CC(=O)OCOC(=O)Cc1cn2nc(-c3ccc(Cl)cc3)ccc2n1
- Stability [14]: Unstable

Compound: CC(C)(C)C(=O)OCOC(=O)Cc1cn2nc(-c3ccc(Cl)cc3)ccc2n1
- Stability [14]: Unstable

Compound: O=C(O)CC1CN2N=C(c3ccccc3)C=CC2=N1 (stereo unspecified)
- Ki [1]: > 100 µM
- Ki [3]: 427 µM
- pKi [3]: 3.41

Compound: N=c1ccc(-c2cccc(OCc3ccccc3)c2)nn1CCCC(=O)O
- Ki [1]: 0.87 µM
- pKi [1]: 6.07
- Ki [3]: 4.2 µM
- pKi [3]: 5.39

Compound: O=C(O)Cc1cn2nc(-c3ccc(OCc4ccccc4)cc3)ccc2n1
- Ki [1]: > 100 µM
- Ki [3]: 2.2 µM

Compound: O=C(O)Cc1cn2nc(-c3cccc(OCc4ccccc4)c3)ccc2n1
- Ki [1]: > 100 µM
- Ki [3]: 0.51 µM
- pKi [3]: 6.33

Compound: O=C(O)Cc1cn2nc(-c3cccc(Cl)c3)ccc2n1
- Ki [1]: > 100 µM
- Ki [3]: 0.23 µM

Compound: N=c1ccc(-c2cccc(O)c2)nn1CCCC(=O)O
- Ki [1]: 0.13 µM
- IC50 [2]: 3.9 µM
- Ki [3]: 16 µM

Compound: CCOC(=O)Cc1cn2nc(-c3ccc(Cl)cc3)ccc2n1
- Stability [14]: Unstable

Compound: O=C(O)Cc1cn2nc(-c3ccc(Cl)c(Cl)c3)ccc2n1
- Ki [1]: > 100 µM
- Ki [3]: 0.19 µM
- pKi [3]: 6.77

Compound: CC(C)(C)OC(=O)Cc1cn2nc(-c3ccc(Cl)cc3)ccc2n1
- concentration at 0.5 h [5]: 798 ng/g
- concentration at 0.5 h [6]: 212 ng/mL
- Kp at 0.5 h [7]: 3.68
- remaining at 0 h, 20 µM [8]: 100%
- remaining at 0.5 h, 20 µM [9]: 90%
- remaining at 1 h, 20 µM [10]: 98%
- remaining at 0 h, 10 µM [11]: 100%
- remaining at 1 h, 10 µM [12]: 51%
- remaining at 2 h, 10 µM [13]: 36%

Compound: N=c1ccc(-c2ccc(O)cc2)nn1CCCC(=O)O
- Ki [1]: 0.22 µM
- IC50 [2]: 11 µM
- Ki [3]: 15 µM

Compound: O=C(O)CC1CN2N=C(c3cccc(Cl)c3)C=CC2=N1 (stereo unspecified)
- Ki [1]: > 100 µM
- Ki [3]: > 100 µM

Compound: COc1ccc(-c2ccc3nc(CC(=O)O)cn3n2)cc1
- Ki [1]: > 100 µM
- Ki [3]: 0.83 µM
- pKi [3]: 6.09

Compound: N=c1ccc(-c2cccc(Cl)c2)nn1CCCC(=O)O
- Ki [1]: 0.039 µM
- Ki [3]: 21 µM
- pKi [3]: 4.66

Compound: N=c1ccc(-c2ccc(Cl)cc2)nn1CCCC(=O)O
- Ki [1]: 0.61 µM
- pKi [1]: 6.23
- Ki [3]: 11 µM
- pKi [3]: 4.99

Compound: On1cc(C2CCNCC2)c(-c2cccc(-c3ccccc3)c2)n1
- Ki [1]: 0.03 µM
- Ki [3]: > 100 µM

Compound: N=c1ccc(-c2cccc([N+](=O)[O-])c2)nn1CCCC(=O)O
- Ki [1]: 0.078 µM
- IC50 [2]: 4.4 µM
- Ki [3]: 13 µM

Compound: N=c1ccc(-c2ccccc2)nn1CCCC(=O)O
- Ki [1]: 0.81 µM
- Ki [3]: 100 µM

Compound: O=C(O)CCC(O)c1ccc(OCc2ccccc2)cc1 (stereo unspecified)
- Ki [1]: > 100 µM
- Ki [3]: 0.12 µM

Compound: N=c1ccc(-c2ccc(OCc3ccccc3)cc2)nn1CCCC(=O)O
- Ki [1]: 0.016 µM
- Ki [3]: 3.1 µM

Compound: O=C(O)CC1CN2N=C(c3ccc(Cl)cc3)C=CC2=N1 (stereo unspecified)
- Ki [1]: > 100 µM
- pKa [15]: 9.7
- Ki [3]: 146 µM

Compound: O=C(O)Cc1cn2ncccc2n1
- Ki [1]: > 100 µM
- Ki [3]: 9.9 µM

Reference: ChEMBL document CHEMBL4480408 (J Med Chem, 2019)
